Data from ChEMBL document CHEMBL4184148 (Bioorg Med Chem Lett, 2017).

How the values were obtained:
Aurora kinase B = Aurora kinase B (Homo sapiens, UniProt Q96GD4); assay: Inhibition of Aurora B in human HCT116 cells assessed as reduction in histone H3 phosphorylation at S10 residues after 4 hrs by Western blot analysis; type: cell-based
In short: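 Cells were exposed to compound in dose-response for 4 h, then lysed for western blotting of histone H3 pS10. The cellular EC50 was derived from the dose-response curves. Three replicate experiments were run.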

[1] = test system: Tyrosine-protein kinase ABL1 (Homo sapiens), P00519 [H396P]; assay: Binding affinity to human phosphorylated ABL1 H396P mutant (S229 to K512 residues) expressed in HEK293 cells at 1 uM by Kinomescan method relative to control; type: cell-based
[2] = test system: Tyrosine-protein kinase ABL1 (Homo sapiens), P00519 [Y253F]; assay: Binding affinity to human phosphorylated ABL1 Y253F mutant (S229 to K512 residues) expressed in HEK293 cells at 1 uM by Kinomescan method relative to control; type: cell-based
[3] = target: Activin receptor type-2A (Homo sapiens) (UniProt P27037); assay: Binding affinity to wild-type human ACVR2A (V171 to T499 residues) expressed in Escherichia coli BL21 at 1 uM by Kinomescan method relative to control
[4] = target: Activin receptor type-1-like (Homo sapiens) (UniProt P37023); assay: Binding affinity to wild-type human ACVRL1 (L164 to Q503 residues) expressed in Escherichia coli BL21 at 1 uM by Kinomescan method relative to control
[5] = target: RAC-beta serine/threonine-protein kinase (Homo sapiens) (UniProt P31751); assay: Binding affinity to wild-type human partial length AKT2 expressed in Escherichia coli BL21 at 1 uM by Kinomescan method relative to control
In short: (§1)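 Kinome-wide competition binding panel run by an outside provider, with each compound tested at a single concentration. Activity is read against the kinase panel.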

[6] = target: Tyrosine-protein kinase receptor UFO (Homo sapiens) (UniProt P30530); assay: Binding affinity to wild-type human partial length AXL (R497 to Y821 residues) expressed in Escherichia coli BL21 at 1 uM by Kinomescan method relative to control
[7] = target: Serine/threonine-protein kinase B-raf (Homo sapiens) (UniProt P15056); assay: Binding affinity to wild-type human partial length BRAF (S429 to E741 residues) expressed in HEK293 cells at 1 uM by Kinomescan method relative to control; type: cell-based
[8] = target: Cyclin-dependent kinase 3 (Homo sapiens) (UniProt Q00526); assay: Binding affinity to wild-type human full length CDK3 (M1 to H305 residues) expressed in Escherichia coli BL21 at 1 uM by Kinomescan method relative to control
In short: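 Run as one kinome-wide competition binding panel with each compound at a single fixed concentration. Results were plotted as a kinome-wide selectivity map.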

[9] = target: Dual specificity protein kinase CLK4 (Homo sapiens) (UniProt Q9HAZ1); assay: Binding affinity to wild-type human partial length CLK4 (R135 to K481 residues) expressed in Escherichia coli BL21 at 1 uM by Kinomescan method relative to control
[10] = target: Fibroblast growth factor receptor 2 (Homo sapiens) (UniProt P21802); assay: Binding affinity to wild-type human partial length FGFR2 (D457 to E769 residues) expressed in Escherichia coli BL21 at 1 uM by Kinomescan method relative to control
[11] = target: Homeodomain-interacting protein kinase 3 (Homo sapiens) (UniProt Q9H422); assay: Binding affinity to wild-type human partial length HIPK3 (M153 to N562 residues) expressed in HEK293 cells at 1 uM by Kinomescan method relative to control; type: cell-based
[12] = target: Interleukin-1 receptor-associated kinase 4 (Homo sapiens) (UniProt Q9NWZ3); assay: Binding affinity to wild-type human partial length IRAK4 (M1 to S460 residues) expressed in HEK293 cells at 1 uM by Kinomescan method relative to control; type: cell-based
[13] = target: Serine/threonine-protein kinase 10 (Homo sapiens) (UniProt O94804); assay: Binding affinity to wild-type human partial length LOK (E16 to V314 residues) expressed in Escherichia coli BL21 at 1 uM by Kinomescan method relative to control
[14] = target: Leukocyte tyrosine kinase receptor (Homo sapiens) (UniProt P29376); assay: Binding affinity to wild-type human partial length LTK (P422 to S744 residues) expressed in Escherichia coli BL21 at 1 uM by Kinomescan method relative to control
[15] = target: MAP kinase-activated protein kinase 2 (Homo sapiens) (UniProt P49137); assay: Binding affinity to wild-type human partial length MAPKAPK2 (V48 to D345 residues) expressed in Escherichia coli BL21 at 1 uM by Kinomescan method relative to control
[16] = target: Serine/threonine-protein kinase MARK2 (Homo sapiens) (UniProt Q7KZI7); assay: Binding affinity to wild-type human partial length MARK2 (M1 to R450 residues) expressed in Escherichia coli BL21 at 1 uM by Kinomescan method relative to control
[17] = test system: Hepatocyte growth factor receptor (Homo sapiens), P08581 [Y1235D]; assay: Binding affinity to human partial length MET Y1235D mutant (D1010 to S1367 residues) expressed in Escherichia coli BL21 at 1 uM by Kinomescan method relative to control
[18] = target: Serine/threonine-protein kinase MRCK alpha (Homo sapiens) (UniProt Q5VT25); assay: Binding affinity to wild-type human partial length MRCKA (L57 to V418 residues) expressed in Escherichia coli BL21 at 1 uM by Kinomescan method relative to control
[19] = target: Muscle, skeletal receptor tyrosine-protein kinase (Homo sapiens) (UniProt O15146); assay: Binding affinity to wild-type human partial length MUSK (M553 to V869 residues) expressed in Escherichia coli BL21 at 1 uM by Kinomescan method relative to control
[20] = target: Myosin-IIIb (Homo sapiens) (UniProt Q8WXR4); assay: Binding affinity to wild-type human partial length MYO3B (M1 to D357 residues) expressed in Escherichia coli BL21 at 1 uM by Kinomescan method relative to control
[21] = target: Serine/threonine-protein kinase Nek2 (Homo sapiens) (UniProt P51955); assay: Binding affinity to wild-type human partial length NEK2 (M1 to K309 residues) expressed in Escherichia coli BL21 at 1 uM by Kinomescan method relative to control
[22] = target: Serine/threonine-protein kinase Nek6 (Homo sapiens) (UniProt Q9HC98); assay: Binding affinity to wild-type human full length NEK6 (M8 to T313 residues) expressed in Escherichia coli BL21 at 1 uM by Kinomescan method relative to control; in short: as §1
[23] = target: TGF-beta receptor type-2 (Homo sapiens) (UniProt P37173); assay: Binding affinity to wild-type human partial length TGFBR2 (I218 to K567 residues) expressed in Escherichia coli BL21 at 1 uM by Kinomescan method relative to control
[24] = target: TRAF2 and NCK-interacting protein kinase (Homo sapiens) (UniProt Q9UKE5); assay: Binding affinity to wild-type human partial length TNIK (D4 to K311 residues) expressed in Escherichia coli BL21 at 1 uM by Kinomescan method relative to control

Fibroblast growth factor receptor 2 (Homo sapiens), sequence (P21802 22-821 limits assumed): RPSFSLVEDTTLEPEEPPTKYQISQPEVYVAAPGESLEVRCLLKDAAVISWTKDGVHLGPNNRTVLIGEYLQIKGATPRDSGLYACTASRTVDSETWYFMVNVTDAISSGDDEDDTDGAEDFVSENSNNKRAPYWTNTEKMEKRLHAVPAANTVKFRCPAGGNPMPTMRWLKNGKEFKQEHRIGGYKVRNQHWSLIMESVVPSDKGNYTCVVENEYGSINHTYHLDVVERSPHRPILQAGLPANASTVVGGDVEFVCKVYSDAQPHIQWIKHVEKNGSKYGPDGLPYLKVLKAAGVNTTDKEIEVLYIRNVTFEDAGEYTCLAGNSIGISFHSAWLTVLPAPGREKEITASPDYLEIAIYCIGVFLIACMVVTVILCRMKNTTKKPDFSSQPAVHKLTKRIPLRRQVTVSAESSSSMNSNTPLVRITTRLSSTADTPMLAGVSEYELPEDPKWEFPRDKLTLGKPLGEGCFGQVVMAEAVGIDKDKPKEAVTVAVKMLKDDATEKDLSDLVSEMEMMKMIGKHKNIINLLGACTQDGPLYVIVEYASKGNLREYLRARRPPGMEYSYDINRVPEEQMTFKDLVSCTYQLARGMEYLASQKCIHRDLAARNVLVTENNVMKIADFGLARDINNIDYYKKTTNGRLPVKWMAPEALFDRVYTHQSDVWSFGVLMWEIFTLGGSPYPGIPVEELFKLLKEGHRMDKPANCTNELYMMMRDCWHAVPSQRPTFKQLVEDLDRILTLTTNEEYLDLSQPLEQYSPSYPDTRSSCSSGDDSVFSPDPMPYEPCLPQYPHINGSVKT
Myosin-IIIb (Homo sapiens), sequence (Q8WXR4 whole entry, the tested form may be a part): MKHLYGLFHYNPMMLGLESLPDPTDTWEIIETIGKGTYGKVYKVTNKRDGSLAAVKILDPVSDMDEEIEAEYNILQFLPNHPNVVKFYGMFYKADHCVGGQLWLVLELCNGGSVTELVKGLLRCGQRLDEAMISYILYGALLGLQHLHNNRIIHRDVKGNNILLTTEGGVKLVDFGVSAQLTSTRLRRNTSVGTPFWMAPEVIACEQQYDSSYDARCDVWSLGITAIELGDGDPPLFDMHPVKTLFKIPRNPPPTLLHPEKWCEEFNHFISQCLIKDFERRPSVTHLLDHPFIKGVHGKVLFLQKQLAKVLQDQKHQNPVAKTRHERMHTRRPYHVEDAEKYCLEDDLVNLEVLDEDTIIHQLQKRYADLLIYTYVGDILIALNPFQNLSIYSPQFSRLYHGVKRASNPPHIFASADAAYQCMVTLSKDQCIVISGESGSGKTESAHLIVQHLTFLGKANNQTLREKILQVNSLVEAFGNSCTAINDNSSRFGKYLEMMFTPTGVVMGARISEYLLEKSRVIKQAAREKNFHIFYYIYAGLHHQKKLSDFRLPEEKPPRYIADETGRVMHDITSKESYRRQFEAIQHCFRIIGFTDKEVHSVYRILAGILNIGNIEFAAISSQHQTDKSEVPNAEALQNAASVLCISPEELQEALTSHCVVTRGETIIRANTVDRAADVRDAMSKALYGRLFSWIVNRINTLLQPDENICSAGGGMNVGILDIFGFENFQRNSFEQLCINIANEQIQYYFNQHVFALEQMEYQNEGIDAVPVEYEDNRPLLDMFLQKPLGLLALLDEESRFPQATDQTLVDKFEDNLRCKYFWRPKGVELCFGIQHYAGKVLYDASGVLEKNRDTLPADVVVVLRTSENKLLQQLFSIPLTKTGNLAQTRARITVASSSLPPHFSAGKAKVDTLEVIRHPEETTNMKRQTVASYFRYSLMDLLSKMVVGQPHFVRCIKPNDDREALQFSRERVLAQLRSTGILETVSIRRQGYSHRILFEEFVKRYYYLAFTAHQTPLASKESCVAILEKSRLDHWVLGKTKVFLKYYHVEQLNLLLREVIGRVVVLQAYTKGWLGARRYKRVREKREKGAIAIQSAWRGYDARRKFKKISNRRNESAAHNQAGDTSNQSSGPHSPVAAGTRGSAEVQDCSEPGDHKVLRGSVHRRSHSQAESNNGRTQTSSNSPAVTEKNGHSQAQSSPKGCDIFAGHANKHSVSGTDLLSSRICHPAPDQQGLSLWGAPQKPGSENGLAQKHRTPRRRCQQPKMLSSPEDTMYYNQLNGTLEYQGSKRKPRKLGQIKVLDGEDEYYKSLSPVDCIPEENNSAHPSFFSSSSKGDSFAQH
Activin receptor type-2A (Homo sapiens), sequence (P27037 whole entry, the tested form may be a part): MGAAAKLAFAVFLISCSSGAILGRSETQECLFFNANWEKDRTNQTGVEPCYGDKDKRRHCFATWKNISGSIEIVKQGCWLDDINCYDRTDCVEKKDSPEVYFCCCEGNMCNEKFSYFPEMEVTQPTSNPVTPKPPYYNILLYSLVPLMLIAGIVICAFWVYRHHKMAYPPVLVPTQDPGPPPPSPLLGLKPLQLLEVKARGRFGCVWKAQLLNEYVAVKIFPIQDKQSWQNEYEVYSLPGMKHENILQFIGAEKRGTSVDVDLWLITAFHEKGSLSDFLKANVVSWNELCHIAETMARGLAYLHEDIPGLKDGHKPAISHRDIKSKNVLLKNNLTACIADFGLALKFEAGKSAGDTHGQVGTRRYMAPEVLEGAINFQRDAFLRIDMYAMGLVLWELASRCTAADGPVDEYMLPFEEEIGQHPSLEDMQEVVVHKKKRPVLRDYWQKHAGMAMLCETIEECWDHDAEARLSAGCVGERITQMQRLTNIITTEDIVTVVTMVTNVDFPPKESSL
Leukocyte tyrosine kinase receptor (Homo sapiens), sequence (P29376 whole entry, the tested form may be a part): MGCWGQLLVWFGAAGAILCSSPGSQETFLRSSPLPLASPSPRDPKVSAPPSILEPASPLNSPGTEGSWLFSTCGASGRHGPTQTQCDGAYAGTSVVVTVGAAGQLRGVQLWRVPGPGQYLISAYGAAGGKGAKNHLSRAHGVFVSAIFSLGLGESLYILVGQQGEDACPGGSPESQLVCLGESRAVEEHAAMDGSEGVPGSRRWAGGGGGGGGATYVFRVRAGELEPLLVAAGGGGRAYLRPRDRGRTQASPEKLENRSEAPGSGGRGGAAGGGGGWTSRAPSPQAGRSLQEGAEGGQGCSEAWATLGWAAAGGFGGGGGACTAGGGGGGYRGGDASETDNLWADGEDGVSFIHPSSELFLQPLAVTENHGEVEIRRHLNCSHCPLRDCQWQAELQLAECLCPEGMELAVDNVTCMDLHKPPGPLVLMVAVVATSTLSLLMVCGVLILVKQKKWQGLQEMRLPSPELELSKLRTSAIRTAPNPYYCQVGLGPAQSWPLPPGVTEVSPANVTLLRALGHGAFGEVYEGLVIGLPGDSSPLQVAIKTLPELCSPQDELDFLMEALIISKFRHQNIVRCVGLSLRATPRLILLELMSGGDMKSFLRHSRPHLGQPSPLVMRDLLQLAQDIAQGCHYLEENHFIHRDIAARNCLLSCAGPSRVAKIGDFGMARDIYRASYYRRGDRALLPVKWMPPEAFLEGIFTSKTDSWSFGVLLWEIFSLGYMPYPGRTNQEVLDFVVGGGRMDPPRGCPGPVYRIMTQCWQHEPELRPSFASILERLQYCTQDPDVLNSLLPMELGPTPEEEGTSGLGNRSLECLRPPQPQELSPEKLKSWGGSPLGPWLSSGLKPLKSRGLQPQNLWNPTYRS
Serine/threonine-protein kinase Nek6 (Homo sapiens), sequence (Q9HC98 whole entry, the tested form may be a part): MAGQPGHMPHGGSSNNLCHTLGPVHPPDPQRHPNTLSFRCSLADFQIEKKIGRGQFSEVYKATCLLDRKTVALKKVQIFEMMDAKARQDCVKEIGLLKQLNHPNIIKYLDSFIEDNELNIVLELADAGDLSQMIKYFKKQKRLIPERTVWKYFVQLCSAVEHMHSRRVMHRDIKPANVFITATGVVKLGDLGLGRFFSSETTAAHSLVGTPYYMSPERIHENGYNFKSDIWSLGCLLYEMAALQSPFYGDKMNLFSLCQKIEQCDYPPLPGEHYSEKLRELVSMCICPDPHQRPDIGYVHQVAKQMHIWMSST
Cyclin-dependent kinase 3 (Homo sapiens), sequence (Q00526 whole entry, looked up, the tested form may be a part): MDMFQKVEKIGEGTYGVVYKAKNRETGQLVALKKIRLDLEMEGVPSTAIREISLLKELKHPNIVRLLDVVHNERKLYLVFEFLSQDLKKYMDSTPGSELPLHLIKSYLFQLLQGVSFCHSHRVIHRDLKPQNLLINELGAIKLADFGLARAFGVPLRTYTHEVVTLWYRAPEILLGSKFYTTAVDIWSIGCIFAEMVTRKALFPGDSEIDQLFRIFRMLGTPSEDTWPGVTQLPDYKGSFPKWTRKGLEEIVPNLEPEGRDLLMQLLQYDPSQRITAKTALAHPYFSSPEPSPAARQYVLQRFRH
Tyrosine-protein kinase receptor UFO (Homo sapiens), sequence (P30530 whole entry, the tested form may be a part): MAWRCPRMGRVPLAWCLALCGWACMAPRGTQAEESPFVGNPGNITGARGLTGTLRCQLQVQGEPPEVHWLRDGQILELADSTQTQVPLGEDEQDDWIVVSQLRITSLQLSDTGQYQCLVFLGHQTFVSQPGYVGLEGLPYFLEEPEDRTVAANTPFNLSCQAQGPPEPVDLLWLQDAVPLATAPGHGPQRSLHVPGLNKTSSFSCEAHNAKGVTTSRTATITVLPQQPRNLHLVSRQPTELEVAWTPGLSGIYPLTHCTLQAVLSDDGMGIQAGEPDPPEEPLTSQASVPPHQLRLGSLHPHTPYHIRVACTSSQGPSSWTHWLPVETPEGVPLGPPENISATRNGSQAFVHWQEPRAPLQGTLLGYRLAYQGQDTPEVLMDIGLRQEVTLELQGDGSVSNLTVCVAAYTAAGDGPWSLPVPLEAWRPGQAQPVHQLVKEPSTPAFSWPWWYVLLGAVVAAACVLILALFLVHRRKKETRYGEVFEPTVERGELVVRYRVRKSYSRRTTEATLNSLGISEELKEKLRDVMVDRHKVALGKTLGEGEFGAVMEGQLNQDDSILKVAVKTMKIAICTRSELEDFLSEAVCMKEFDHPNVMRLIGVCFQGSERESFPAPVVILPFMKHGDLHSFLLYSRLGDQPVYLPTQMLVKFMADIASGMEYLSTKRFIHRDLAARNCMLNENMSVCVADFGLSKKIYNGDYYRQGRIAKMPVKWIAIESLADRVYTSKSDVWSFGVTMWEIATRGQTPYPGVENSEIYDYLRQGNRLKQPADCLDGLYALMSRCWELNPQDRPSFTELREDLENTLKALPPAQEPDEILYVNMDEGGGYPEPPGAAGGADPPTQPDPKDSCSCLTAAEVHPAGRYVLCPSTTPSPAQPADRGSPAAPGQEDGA

Row | Compound | EC50 (Aurora kinase B) [nM] | Activity [1] [%] | Activity [2] [%] | Activity [3] [%] | Activity [4] [%] | Activity [5] [%] | Activity [6] [%] | Activity [7] [%] | Activity [8] [%] | Activity [9] [%] | Activity [10] [%] | Activity [11] [%] | Activity [12] [%] | Activity [13] [%] | Activity [14] [%] | Activity [15] [%] | Activity [16] [%] | Activity [17] [%] | Activity [18] [%] | Activity [19] [%] | other results
1 | CCC(=O)Nc1ccc(C(=O)Nc2ccc(Nc3ncc4c(n3)N(C)c3ccc(C)cc3C(=O)N4C)cc2)cc1 | 11 | 64 | 3.5 | 100 | 90 | 100 | 87 | 100 | 95 | 100 | 89 | 67 | 79 | 78 | 85 | 100 | 100 | 91 | 100 | 95 | Activity [20]: 100%; Activity [21]: 100%; Activity [22]: 96%; Activity [23]: 100%; Activity [24]: 100%
2 | C=CC(=O)Nc1ccc(C(=O)Nc2ccc(Nc3ncc4c(n3)N(C)c3ccc(C)cc3C(=O)N4C)cc2)cc1 | 7.1 | 91 | 100 | 100 | 92 | 95 | 95 | 100 | 100 | 100 | 88 | 95 | 95 | 100 | 96 | 98 | 100 | 87 | 94 | 96 | Activity [20]: 100%; Activity [21]: 99%; Activity [22]: 98%; Activity [23]: 96%; Activity [24]: 100%
